Source: PubChem (several laboratories)
This is a sample that favours compounds with a hit; in the whole collection about 11% have one here.
S1P3 agonist – human S1P3 receptor agonists, primary screen, cell-based, primary and confirmation, NFAT-BLA reporter | Sphingosine 1-phosphate receptor 3 (Homo sapiens), Q99500 | S1P3 NFAT-BLA reporter cells, agonism, FRET ratio; relative to 1 µM S1P, basal subtracted | 0.1% of 60,000 active | activation, % at 4.5 µM;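 active = activation above the screen-wide mean plus 3 SD, cut at about 4.5% in these data, passing the limit was not always enough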
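material = human S1P3 NFAT-BLA reporter CHO cells | schedule = 4 h compound at 37 °C, 2 h substrate at RT | measured by = fluorescent BLA substrate, ex 405 nm, em 460/535 nm ratio | controls = 1 µM S1P reference | replication = primary once, confirmation triplicate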
S1P1 ag pot – S1P1 agonists and agonism potentiators, primary screen, cell-based, primary and confirmation screens, CRE-bla reporter; activation, % at 9.5 µM; S1P1 CRE-bla cells, forskolin, beta-lactamase FRET, potentiator mode; S1P1 agonist co-added at EC20, 2 nM; 100% = saturating reference agonist, 0% = basal; 0.57% of 56,000 active; Sphingosine 1-phosphate receptor 1 (Homo sapiens), P21453;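 active = activation above a cutoff set at the mean activation of all tested compounds plus 3 SD, cut at about 54% in these data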;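 note: forskolin at 4 µM as EC80 and the EC20 agonist is SEW2871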
Target sequence (P21453 whole entry, looked up): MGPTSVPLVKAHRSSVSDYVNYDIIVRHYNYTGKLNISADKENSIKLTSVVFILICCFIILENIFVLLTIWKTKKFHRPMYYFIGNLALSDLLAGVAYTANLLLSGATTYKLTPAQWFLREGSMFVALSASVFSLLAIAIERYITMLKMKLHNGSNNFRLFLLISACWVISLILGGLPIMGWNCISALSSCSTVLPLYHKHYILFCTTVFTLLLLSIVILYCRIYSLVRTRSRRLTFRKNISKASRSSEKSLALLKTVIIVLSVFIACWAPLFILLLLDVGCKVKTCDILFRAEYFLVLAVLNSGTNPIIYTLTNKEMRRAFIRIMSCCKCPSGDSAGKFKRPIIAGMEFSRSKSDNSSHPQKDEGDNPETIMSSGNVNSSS
M1 agonist – M1 muscarinic receptor agonists, primary screen, CHO-M1 cells, Fluo-4 calcium, agonist mode | B-score at 10 µM | AID 626, 2007 | Fluo-4 calcium fluorescence; stronger effect = higher value | 3% of 64,000 active;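 active = fluorescence rise, raw or as B-score row- and column-corrected plate score, outside the 99.7% band of its plate's samples, either direction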
TNAP act mid DEA – human TNAP enzyme activators, primary screen, biochemical, luminescent, intermediate phosphate acceptor level | Alkaline phosphatase, tissue-nonspecific isozyme (Homo sapiens), P05186 | purified TNAP, CDP-star luminescence, 100 mM DEA, 30 min; stronger effect = higher value; scale: 0 levamisole-inhibited, 1 vehicle-only enzyme | activation factor at 20 µM | 64,000 tested, under 10 active | AID 813, 2007;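 active = activation factor of at least 2 at 20 µM, relative to controls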
M1 antag – antagonists of rat M1 muscarinic receptor; Muscarinic acetylcholine receptor M1 (Rattus norvegicus), P08482; CHO-M1 cells, Fluo-4 calcium, ACh EC80 antagonist mode; stronger effect = lower value; B-score at 10 µM; 3.4% of 64,000 active; AID 628, 2007;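 active = calcium fluorescence response, raw or row-and-column corrected B-score, differing from the plate sample mean either way at a set confidence level, mostly lower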
D1 mod – D1 CRE-luciferase signal change, two-sided – cell-based, HEK293 D1, dopamine EC30, D1 allosteric modulator project, primary screen | dopamine EC30 potentiation; actives deviate in either direction | 5.9% of 58,000 active | B-score at 10 µM;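 active = luminescence count or its row- and column-corrected plate score outside the 99.7% band of the plate's sample wells, on either side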
D1 mod confirm – D1 receptor positive allosteric modulators, retest, confirmation, cell-based, HEK293 D1, CRE-luciferase, duplicate; shares compounds with D1 mod; dopamine EC30 potentiation; stronger effect = higher value; luminescence at 10 µM; 88% of 2,200 active;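 active = luminescence in either of two replicates above the same-plate mean plus 3 SD of the low-dose dopamine control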
D1 ag no DA – D1 receptor agonism without dopamine, confirmation, mechanism study for D1 allosteric modulator project, cell-based, HEK293 D1, CRE-luciferase, secondary assay 1; shares compounds with D1 mod; luminescence, no dopamine; stronger effect = higher value; luminescence at 10 µM; 0.8% of 1,900 active; AID 646, 2007; in the data active = luminescence above about 3900
Isoprot counter – counter-screen for D1 modulators: isoproterenol response in HEK293 cells. shares compounds with D1 mod. HEK293 D1 CRE-luciferase, isoproterenol EC30 counter-screen; stronger effect = higher value. luminescence at 10 µM. 63% of 2,200 active;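 active = luminescence in either replicate above plate mean of wells with a partly effective reference agonist dose plus 3 SD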;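 note: isoproterenol raises cAMP through native beta-adrenoceptor Gs so signal bypasses D1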
Hits are given with their value; - = inactive; . = no result given.

SMILES	S1P3 agonist	S1P1 ag pot	M1 agonist	TNAP act mid DEA	M1 antag	D1 mod	D1 mod confirm	D1 ag no DA	Isoprot counter
CN1CCc2c(sc3c2c(=O)n(-c2ccccc2)c2nncn32)C1	-	-	-	-	-	-	.	.	.
COC(=O)c1sc(NC(=O)CSc2nc3cccnc3n2C2CCCCC2)nc1C	-	-	-	-	-	9.5	10416	-	3916
CCOC(=O)C1CSC(CC(=O)Nc2ccc(Cl)cc2)C(=O)N1 (stereo not given)	-	-	-	-	-	-	.	.	.
O=C(O)CSCC(=O)NCc1ccccc1	-	-	-	-	-	-	.	.	.
CCNc1nc(NC(C)C)nc(N(C#N)CCOc2ccc(Cl)cc2Cl)n1	-	-	-	-	-	3.2	11108	-	3116
COc1ccc(NC(=O)c2cc(Cl)ccc2NC(=O)c2ccco2)c(OC)c1	.	.	-	-	-	.	.	.	.
O=C(COc1ccc2c(c1)CCC2)N1CCc2ccccc21	-	-	-	-	-	-	.	.	.
Cc1noc(C)c1CSc1nnc(-c2ccccc2)n1Cc1ccco1	-	-	-	-	-	4.7	-	-	-
COc1ccc(C2=Nn3c(nnc3-c3ccccc3OC)SC2)cc1OC	-	-	-	-	-	41	31124	.	43008
O=C1c2oc3ccc(F)cc3c(=O)c2C(c2ccccc2)N1CC1CCCO1 (stereo not given)	-	-	-	-	-	.	.	.	.
O=C(c1cccnc1)N1CCN(C(=O)c2ccccc2F)CC1	-	-	-	-	-	-	.	.	.
CCOP(=O)(c1ccc(N(C)C)cc1)C(O)c1ccc(Cl)cc1 (stereo not given)	-	-	-	-	-	-	.	.	.
CC1(C)CN(O)CCN1O	-	-	-	-	-	-	.	.	.
N#CC1=C(N)OC2=C(C(=O)CCC2)C1CCc1ccccc1 (stereo not given)	-	-	-	-	-	6.4	7756	.	-
Cc1ccc2c(c1)c(-c1ccccc1)nc1nncn12	-	-	-	-	-	9.09	13296	-	3264
CC(=O)NCCn1c(SCc2cc(=O)n3cc(Cl)ccc3n2)nc2ccccc2c1=O	-	-	-	-	-	3.7	8148	-	3584
N#CC1=C(N)N(c2ccccc2)C(c2ccco2)C1(C#N)C#N (stereo not given)	-	-	-	-	-	7.69	-	-	-
O=C(O)c1ccc(CSc2nnc(COc3ccc(Cl)cc3Cl)o2)cc1	-	-	-	-	-	5.59	10144	.	3052
C=C(C)c1cccc(C(C)(C)NC(=O)Nn2cnnc2)c1	-	-	-	-	-	5.95	-	-	-
COCCSc1nnc(NC(=O)CSCc2ccccc2)s1	-	-	-	-	-	-	.	.	.
CC(C)CSc1nc2c(c(=O)[nH]c(=O)n2C)n1CCc1ccccc1	-	-	-	-	-	19	14104	-	4516
O=C(CSc1nc2ccccc2s1)NC(=O)NCc1ccco1	-	-	-	-	-	5.85	8872	-	-
COc1ccc(C2=Nn3c(nnc3-c3ccc(OC)cc3)SC2)cc1	-	-	-	-	-	8.1	16788	-	14528
CCOC(=O)Cc1csc(NC(=O)CSc2nnc(-c3ccc(C)cc3)o2)n1	-	-	-	-	-	-	.	.	.
O=S(=O)(CC(CN1CCCC1)N1CCCC1)c1ccc2ccccc2c1 (stereo not given)	-	-	-	-	-	-	.	.	.
SMILES	S1P3 agonist	S1P1 ag pot	M1 agonist	TNAP act mid DEA	M1 antag	D1 mod	D1 mod confirm	D1 ag no DA	Isoprot counter
CC1=C(C(=O)OCC(C)C)C23C(=O)c4ccccc4C2(O1)OC(N)=C3C#N (stereo not given)	-	-	-	-	-	-	.	.	.
O=C(c1ccccc1Cl)N1CCC(c2nc3c(nnn3Cc3ccco3)c(=O)[nH]2)CC1	-	-	-	-	-	6.1	11824	-	3316
CCOc1ccccc1Nc1nc(N)nc(CSc2nccc(C)n2)n1	-	.	-	-	-	3.57	6988	.	-
CCCCNC(=O)c1ccc2c(c1)N(CC)C(=O)c1ccccc1S2(=O)=O	-	-	-	-	-	-	.	.	.
COc1ccc(C(=O)CSc2ncn[nH]2)cc1OC	-	-	-	-	-	18.3	17148	-	3200
COc1nccc(Nc2ccccc2)c1C#N	-	-	-	-	-	6.6	14732	.	3068
COc1cc(OC)cc(C(=O)N2CCN(C(=O)c3ccc(OC)c(OC)c3)CC2)c1	-	.	-	-	-	14	19992	-	3732
CCOC(=O)c1ccc(NC(=O)C2CCCO2)cc1 (stereo not given)	-	-	-	-	-	23	-	-	-
CCOC(=O)c1sc(-c2ccccc2)cc1N	-	-	-	-	-	6.1	12680	-	-
COC(=O)CSc1nc2sc3c(c2c(=O)n1-c1ccccc1)CCN(C)C3	-	-	-	-	-	17	10640	-	3944
Cc1cc2nc(-c3ccco3)cc(C(F)(F)F)n2n1	-	-	-	-	-	32	22332	.	3868
CCSc1ccc2nnc(-c3cccc(F)c3)n2n1	-	-	-	-	-	-	.	.	.
Cc1sc2ncn(CC(=O)NCc3ccccn3)c(=O)c2c1S(=O)(=O)N1CCOCC1	.	.	-	-	-	-	.	.	.
C=C(C)CSc1nc2c(c(=O)[nH]c(=O)n2C)n1CCC(C)C	-	-	-	-	-	11.2	22496	-	7888
CN(c1nc2c(c(=O)n(C)c(=O)n2C)n1CC(=O)c1ccccc1)C1CCCCC1	-	-	-	-	-	.	.	.	.
